From PubChem BioAssay
NCF1 inh = p47phox/p22phox peptide binding inhibitors, primary screen, biochemical, uHTS, NADPH oxidase regulatory subunit; Neutrophil cytosol factor 1 (Homo sapiens), P14598; 0.53% of 220,000 active; fluorescence polarization, 2 h; inhibition, % at 24.7 µM;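 active = inhibition above about 30%, limit read from the data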;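 also: 0% = p47phox with labelled peptide and 100% = labelled peptide alone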
WT yeast gro inh = growth inhibition of WT strain, primary screen, mitochondrial fusion inhibitor project, WT and mutant strains, chemical genetic. mitochondrial fusion phenotypic screen. inhibition, % at 10 µM. 2.1% of 190,000 active; in the data active = inhibition above about 58%; tested in S. cerevisiae
Hck-Nef inh = inhibitors of Nef-activated human Hck kinase, primary screen, biochemical, Z-Lyte FRET, 384-well, Hck-YEEI; Recombinant Hck-YEEI plus Nef, Z-Lyte FRET kinase assay; inhibition, % at 20 µM; 0.68% of 220,000 active;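 active = Hck-Nef kinase inhibition above about 50%, limit read from the data; inactive = inhibition below that limit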;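 also: 0% = DMSO with Hck plus Nef and 100% = Hck alone without Nef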
Target sequence (P08631 whole entry, looked up): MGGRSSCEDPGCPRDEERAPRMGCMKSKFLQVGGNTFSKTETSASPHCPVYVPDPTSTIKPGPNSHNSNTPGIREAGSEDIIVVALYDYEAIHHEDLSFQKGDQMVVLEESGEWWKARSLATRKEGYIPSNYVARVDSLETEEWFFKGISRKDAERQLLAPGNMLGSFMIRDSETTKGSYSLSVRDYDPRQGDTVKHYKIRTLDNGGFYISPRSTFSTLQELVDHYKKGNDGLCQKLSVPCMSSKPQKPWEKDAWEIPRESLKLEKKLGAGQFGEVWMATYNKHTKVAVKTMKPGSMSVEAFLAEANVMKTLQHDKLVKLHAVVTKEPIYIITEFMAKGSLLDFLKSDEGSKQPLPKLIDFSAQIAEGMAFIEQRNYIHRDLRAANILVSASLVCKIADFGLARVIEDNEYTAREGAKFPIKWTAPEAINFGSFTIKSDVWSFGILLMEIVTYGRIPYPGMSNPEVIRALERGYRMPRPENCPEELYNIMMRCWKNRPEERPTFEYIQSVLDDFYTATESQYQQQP
Arbovirus inh = antivirals against arbovirus infection, primary screen, cell-based, full library, 10K replicate subset | arbovirus infection cell-based antiviral screen | inhibition, % at 10 µM | 0.37% of 200,000 active | AID 1251, 2008; in the data active = inhibition above about 30%
Calb biofilm kill = clotrimazole potentiators killing C. albicans biofilm, primary screen, 4-compound mixtures. C. albicans biofilm persisters + clotrimazole, fluorescence viability; primary screen in compound mixtures of four per well. inhibition, % at 7.6 µM. 0.02% of 120,000 active;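 active = inhibition above 30.3% in the primary screen of four-compound pools, then above 30% when the compound was retested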;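 also: compounds exposed to preformed 24 h biofilms for 48 h; 0% = untreated biofilm control and 100% = clotrimazole plus chlorhexidine kill blank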
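System: C. albicans CAF4-2 wild-type biofilms; Medium: RPMI/MOPS medium, pH 7.0; Reagent: Clotrimazole, 50 µg/mL; Times: biofilm formation 24 h, compound exposure 48 h, 37 °C; Detection: 2-h Alamar Blue fluorescence, 535/590 nm excitation/emission; Evaluation: percent inhibition of biofilm viability.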
RAM inhibit = inhibitors of the yeast RAM network, primary screen, dse1pr::URA3 reporter, 5-FOA selection; 1.8% of 190,000 active; S. cerevisiae dse1pr::URA3 reporter, 5-FOA growth OD615, 2 d; analog-sensitive cbk1-as2 kinase mutant strain; inhibition, % at 50 µM;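 active = inhibition above a set limit, 3 SD over mean compound inhibition, cut at about 8.4% in these data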;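 also: 0% = DMSO-only wells with no growth and 100% = 10 µM 1-NA-PP1 full growth; inhibition rescues growth on 5-FOA so higher OD means more RAM inhibition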
* marks the source's active call; other numbers are inactive results; · = no result shown. Hits are enriched below; roughly 4.6% of the tested compounds scored in any of these assays.

SMILES | NCF1 inh | WT yeast gro inh | Hck-Nef inh | Arbovirus inh | Calb biofilm kill | RAM inhibit
CCc1ccc(-c2nc(CN3CCC(C(=O)NCCN(CC)c4ccccc4)CC3)c(C)o2)cc1 | -18 | 71* | 1 | -35 | · | 0
Cc1ccc(-n2c(C)nn(CCOc3ccccc3)c2=O)cc1 | -5 | 0 | 1 | 0 | 6 | 0
Cc1cc(C)c(OCC(=O)Nc2ccccc2N2CCOCC2)c(C)c1 | 41* | 48 | 1 | -3 | · | 6
NNc1ncnc2c1cnn2-c1ccccc1 | -2 | -2 | 3 | -15 | · | 0
CCOc1cccc(C(=O)NNC(=O)CCC(=O)O)c1 | -1 | 3 | 2 | -2 | 19 | 1
CCc1c(C)sc(NC(=O)OC)c1C(=O)N1CCCCC1 | 37* | 4 | 5 | 0 | · | 2
COc1ccc(NC(=S)NCCSc2ccc(C)cc2)c(OC)c1 | · | · | 0 | · | · | ·
Cc1nc2cc(-c3ccccc3)nn2c(C)c1CCC(=O)NC(C)c1ccc2c(c1)OCCO2 (stereo not given) | -2 | -7 | -1 | -1 | 14 | 0
Cc1ccc(N(CC(O)Cn2c3ccccc3c3ccccc32)S(C)(=O)=O)c(C)c1 (stereo not given) | -7 | 67* | -2 | -8 | · | 6
Cc1ccc(/C=N\Nc2cn[nH]c(=O)c2Cl)cc1 | -12 | 10 | 2 | -6 | · | 2
Cc1nn(C)c(C(=O)Nc2ccn(Cc3c(F)c(F)cc(F)c3F)n2)c1[N+](=O)[O-] | 150* | 11 | 0 | 2 | · | 1
COc1ccc(NC(=O)CN(c2ccc(C)cc2)S(C)(=O)=O)c(OC)c1 | -5 | 62* | -1 | 8 | · | 1
Cc1cc(C)c2c(=O)n(CC(=O)NCCCN3CCN(c4ccccc4F)CC3)sc2n1 | 51* | -2 | -20 | -29 | · | 2
CCn1cnc2sc(C(=O)N3CCN(Cc4ccc5c(c4)OCO5)CC3)c(C)c2c1=O | 85* | -11 | 2 | 3 | · | 2
O=S(=O)(c1cccs1)N1CCN(Cc2nc3ccccc3s2)CC1 | -14 | 8 | 0 | 10 | · | 2
Cc1cc(Cl)n2c(nc3cc(F)c(F)cc32)c1C#N | -18 | 81* | 6 | -25 | 19 | -1
O=C(C1=C[C@@H](c2ccc(C(F)(F)F)cc2)C[C@@H](OCc2ccc(CO)cc2)O1)N1CCOCC1 | -2 | 8 | 1 | 4 | 11 | 9.0*
CC1CCC(NC(=O)c2ccc(/C=C3\Oc4ccccc4N(C)C3=O)cc2)CC1 (stereo not given) | -2 | 24 | 6 | -29 | 13 | 2
CN1CCN(CC(O)COc2ccc(Cl)cc2)CC1 (stereo not given) | -17 | 9 | 3 | 4 | · | -1
Cc1ccc2cc(CCNC(=O)c3cccs3)c(=O)[nH]c2c1 | -5 | -11 | -3 | -3 | 12 | 6
CCOC(=O)c1c(O)c(Cl)c(C)[nH]c1=O | 1 | -51 | 16 | 20 | 7 | 2
COc1ccc(N(CC(=O)N/N=C/c2ccc3c(c2)OCO3)S(=O)(=O)c2ccccc2)cc1 | -30 | -3 | 24 | -5 | 7 | 9.2*
Cc1cc2oc(=O)cc(CN3CCC(C)CC3)c2cc1Cl | -12 | 6 | 2 | 4 | · | 2
S=C(NCCc1ccccc1)NC1CCCCCC1 | -20 | 68* | 0 | 29 | · | -1
CCCCS(=O)(=O)/C=C\C=C/S(=O)(=O)CCCC | -6 | 88* | 0 | -28 | · | -2
SMILES | NCF1 inh | WT yeast gro inh | Hck-Nef inh | Arbovirus inh | Calb biofilm kill | RAM inhibit
CC(Oc1ccc(Cl)cc1Cl)C(=O)NCCCCc1ccccc1 (stereo not given) | -1 | 61* | 1 | 21 | 10 | 0
Cc1ccccc1Cn1cc(S(=O)(=O)CC(=O)Nc2nccs2)c2ccccc21 | -15 | 12 | 0 | 2 | · | 8.4*
CC1(C)CC(N=C2C([N+](=O)[O-])=CC=C3C2=NC2(CCCCC2)N3O)CC(C)(C)N1 | 7 | · | 6 | · | 15 | ·
CCOc1ccc(S(=O)(=O)NCCC2=CCCCC2)c2ccccc12 | -2 | 1 | 1 | -18 | · | 11*
O=C1c2ccccc2-c2n[nH]c(=O)c3ccc(N4CCCCC4)c1c23 | 0 | 63* | 41 | -16 | 31 | 1
Cc1cc(NS(=O)(=O)c2ccc(NC(=S)Nc3ccc(Cl)cc3C)cc2)no1 | -5 | · | 5 | · | 18 | ·
NC(=O)COc1ccc(-n2cnnn2)cc1 | 6 | -6 | 19 | -4 | -1 | 0
CCCn1c(SCC(=O)NCCc2ccccc2)nnc1-c1ccco1 | 13 | -12 | 11 | 5 | 8 | -1
O=C(COC(=O)/C=C/c1ccccc1Cl)NCCc1ccc(Cl)cc1Cl | -8 | 10 | 2 | -8 | 4 | 8.6*
CCC(=O)Nc1ccc(C(=O)CN2CCC(C)CC2)cc1 | -159 | -2 | 5 | 2 | 13 | 1
Cc1cc(C)c2nc(-c3ccccn3)cc(C(=O)NCCc3ccc(S(N)(=O)=O)cc3)c2c1 | -34 | 4 | 4 | -8 | 15 | 10*
CCN(CC)C(=O)CC(c1ccc(F)cc1)c1ccc(OC)cc1 (stereo not given) | -4 | -3 | 2 | -2 | 10 | 0
CC(C(=O)N1CCCc2ccccc21)N1C(=O)c2ccccc2C1=O (stereo not given) | 2 | -2 | -9 | -7 | 16 | 1
CCCN1Cc2cccc(C(=O)NC(CC(=O)OCC)c3ccc(C)cc3)c2C1=O (stereo not given) | -1 | 66* | -4 | -4 | 17 | 0
COc1ccc(-c2cc(C(F)(F)F)nc(SCc3cccc(C(=O)O)c3)n2)cc1 | -7 | 30 | 0 | 23 | · | 4
CC(=O)Nc1ccc(NC(=O)c2ccc(NS(=O)(=O)c3cc(C(C)(C)C)cc(C)c3C)cc2)cc1 | -100 | 7 | 2 | -2 | 11 | 10*
C=CCSc1nnc(NC(=O)c2cccc(S(=O)(=O)N(C)c3ccccc3)c2)s1 | -9 | -1 | 0 | 18 | 10 | 2
CCCc1cc(=O)oc2c(CN3CCCC3)c(O)ccc12 | 3 | -3 | 93* | 2 | · | 2
CC(Sc1nncs1)C(=O)Nc1ccc2c(c1)OCO2 (stereo not given) | -2 | 16 | 15 | -4 | 8 | 0
Cc1cccc(/C=c2\s/c(=C\C(=O)C(C)(C)C)[nH]c2=O)c1 | -17 | 55 | -1 | -8 | · | 5
CC(C)Oc1cccc(C(=O)NC(=S)Nc2ccccc2)c1 | 9 | 50 | 3 | 36* | -1 | 3
CC(C)S(=O)(=O)C1=NSC2=NC(=O)/C(=C\c3ccc(-c4cccc(C(=O)O)c4)o3)C(=N)N21 | -37 | -9 | 30 | 30* | 10 | 2
